# In ChEMBL document CHEMBL4184148 (Bioorg Med Chem Lett, 2017):
# What was measured:
# [1] = test system: Tyrosine-protein kinase ABL1 (Homo sapiens), P00519 [E255K]; experiment: Binding affinity to human phosphorylated ABL1 E255K mutant (S229 to K512 residues) expressed in HEK293 cells at 1 uM by Kinomescan method relative to control; format: cell-based
# [2] = biological target: Myosin-IIIa (Homo sapiens) (UniProt Q8NEV4); experiment: Binding affinity to wild-type human partial length MYO3A (M1 to K338 residues) expressed in Escherichia coli BL21 at 1 uM by Kinomescan method relative to control
# [3] = biological target: Casein kinase I isoform gamma-3 (Homo sapiens) (UniProt Q9Y6M4); experiment: Binding affinity to wild-type human full length CSNK1G3 (M1 to K447 residues) expressed in Escherichia coli BL21 at 1 uM by Kinomescan method relative to control
# How it was run: (§1)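 Run as one kinome-wide competition binding panel with each compound at a single fixed concentration. Results were plotted as a kinome-wide selectivity map.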
# [4] = biological target: Receptor-type tyrosine-protein kinase FLT3 (Homo sapiens) (UniProt P36888); experiment: Binding affinity to wild-type human partial length autoinhibited FLT3 (H564 to Y969 residues) expressed in HEK293 cells at 1 uM by Kinomescan method relative to control; format: cell-based; parameters: scale not given: the % may be the effect or the level left
# [5] = biological target: Rhodopsin kinase GRK7 (Homo sapiens) (UniProt Q8WTQ7); experiment: Binding affinity to wild-type human full length GRK7 (M1 to L553 residues) expressed in HEK293 cells at 1 uM by Kinomescan method relative to control; format: cell-based; how it was run: as §1
# [6] = biological target: Serine/threonine-protein kinase STK11 (Homo sapiens) (UniProt Q15831); experiment: Binding affinity to wild-type human full length LKB1 (M1 to Q433 residues) expressed in Escherichia coli BL21 at 1 uM by Kinomescan method relative to control; how it was run: as §1
# [7] = biological target: Phosphatidylinositol 4,5-bisphosphate 3-kinase catalytic subunit alpha isoform (Homo sapiens) (UniProt P42336); experiment: Binding affinity to wild-type human partial length PIK3CA (R108 to N1068 residues) expressed in HEK293 cells at 1 uM by Kinomescan method relative to control; format: cell-based
# [8] = biological target: 1-phosphatidylinositol 3-phosphate 5-kinase (Homo sapiens) (UniProt Q9Y2I7); experiment: Binding affinity to wild-type human partial length PIKFYVE (F1512 to C2098 residues) expressed in HEK293 cells at 1 uM by Kinomescan method relative to control; format: cell-based
# [9] = biological target: Vascular endothelial growth factor receptor 1 (Homo sapiens) (UniProt P17948); experiment: Binding affinity to wild-type human partial length FLT1 (R781 to F1239 residues) expressed in Escherichia coli BL21 at 1 uM by Kinomescan method relative to control
# [10] = biological target: Ribosomal protein S6 kinase alpha-1 (Homo sapiens) (UniProt Q15418); experiment: Binding affinity to wild-type human partial length C-terminal RSK1 kinase domain 2 (P360 to L681 residues) expressed in Escherichia coli BL21 at 1 uM by Kinomescan method relative to control
# [11] = test system: Tyrosine-protein kinase ABL1 (Homo sapiens), P00519 [H396P]; experiment: Binding affinity to human non-phosphorylated ABL1 H396P mutant (S229 to K512 residues) expressed in HEK293 cells at 1 uM by Kinomescan method relative to control; format: cell-based
# [12] = biological target: Myosin light chain kinase family member 4 (Homo sapiens) (UniProt Q86YV6); experiment: Binding affinity to wild-type human partial length MYLK4 (V79 to S380 residues) expressed in Escherichia coli BL21 at 1 uM by Kinomescan method relative to control
# [13] = biological target: Mitogen-activated protein kinase kinase kinase 12 (DLK) (Homo sapiens) (UniProt Q12852); experiment: Binding affinity to wild-type human full length DLK (M1 to P859 residues) expressed in HEK293 cells at 1 uM by Kinomescan method relative to control
# [14] = biological target: Eukaryotic translation initiation factor 2-alpha kinase 1 (Homo sapiens) (UniProt Q9BQI3); experiment: Binding affinity to wild-type human partial length EIF2AK1 (Q147 to E603 residues) expressed in HEK293 cells at 1 uM by Kinomescan method relative to control; format: cell-based
# [15] = biological target: Phosphatidylinositol 4-phosphate 5-kinase type-1 alpha (Homo sapiens) (UniProt Q99755); experiment: Binding affinity to wild-type human full length PIP5K1A (M1 to H562 residues) expressed in Escherichia coli BL21 at 1 uM by Kinomescan method relative to control
# How it was run: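 Kinome-wide competition binding panel run by an outside provider, with each compound tested at a single concentration. Activity is read against the kinase panel.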
# [16] = biological target: Serine/threonine-protein kinase 16 (Homo sapiens) (UniProt O75716); experiment: Binding affinity to wild-type human partial length STK16 (G11 to I305 residues) expressed in Escherichia coli BL21 at 1 uM by Kinomescan method relative to control
# [17] = test system: ALK tyrosine kinase receptor (Homo sapiens), Q9UM73 [L1196M]; experiment: Binding affinity to […] human partial length ALK L1196M mutant (I1088 to E1409 residues) expressed in HEK293 cells at 1 uM by Kinomescan method relative to control; format: cell-based
# [18] = biological target: Protein kinase C theta type (Homo sapiens) (UniProt Q04759); experiment: Binding affinity to wild-type human partial length PRKCQ (L350 to S706 residues) expressed in Escherichia coli BL21 at 1 uM by Kinomescan method relative to control
# [19] = biological target: cGMP-dependent protein kinase 2 (Homo sapiens) (UniProt Q13237); experiment: Binding affinity to wild-type human partial length PRKG2 (S422 to F762 residues) expressed in HEK293 cells at 1 uM by Kinomescan method relative to control; format: cell-based
# [20] = test system: Tyrosine-protein kinase ABL1 (Homo sapiens), P00519 [F317I]; experiment: Binding affinity to human non-phosphorylated ABL1 F317I mutant (S229 to K512 residues) expressed in HEK293 cells at 1 uM by Kinomescan method relative to control; format: cell-based
# [21] = biological target: Casein kinase I isoform alpha (Homo sapiens) (UniProt P48729); experiment: Binding affinity to wild-type human partial length CSNK1A1 (M1 to L450 residues) expressed in HEK293 cells at 1 uM by Kinomescan method relative to control; format: cell-based
# [22] = biological target: Serine/threonine-protein kinase MARK1 (Homo sapiens) (UniProt Q9P0L2); experiment: Binding affinity to wild-type human partial length MARK1 (Q30 to T341 residues) expressed in Escherichia coli BL21 at 1 uM by Kinomescan method relative to control
# [23] = biological target: Epidermal growth factor receptor (Homo sapiens) (UniProt P00533); experiment: Binding affinity to wild-type human partial length EGFR (R669 to V1011 residues) expressed in Escherichia coli BL21 at 1 uM by Kinomescan method relative to control
# [24] = biological target: Death-associated protein kinase 2 (Homo sapiens) (UniProt Q9UIK4); experiment: Binding affinity to wild-type human full length DAPK2 (M1 to S370 residues) expressed in Escherichia coli BL21 at 1 uM by Kinomescan method relative to control; how it was run: as §1
# [25] = biological target: Inhibitor of nuclear factor kappa-B kinase subunit beta (Homo sapiens) (UniProt O14920); experiment: Binding affinity to wild-type human full length IKK-beta (M1 to S756 residues) expressed in HEK293 cells at 1 uM by Kinomescan method relative to control; format: cell-based; how it was run: as §1
# Chain of Myosin-IIIa (Homo sapiens) (Q8NEV4 whole entry, the tested form may be a part, canonical isoform): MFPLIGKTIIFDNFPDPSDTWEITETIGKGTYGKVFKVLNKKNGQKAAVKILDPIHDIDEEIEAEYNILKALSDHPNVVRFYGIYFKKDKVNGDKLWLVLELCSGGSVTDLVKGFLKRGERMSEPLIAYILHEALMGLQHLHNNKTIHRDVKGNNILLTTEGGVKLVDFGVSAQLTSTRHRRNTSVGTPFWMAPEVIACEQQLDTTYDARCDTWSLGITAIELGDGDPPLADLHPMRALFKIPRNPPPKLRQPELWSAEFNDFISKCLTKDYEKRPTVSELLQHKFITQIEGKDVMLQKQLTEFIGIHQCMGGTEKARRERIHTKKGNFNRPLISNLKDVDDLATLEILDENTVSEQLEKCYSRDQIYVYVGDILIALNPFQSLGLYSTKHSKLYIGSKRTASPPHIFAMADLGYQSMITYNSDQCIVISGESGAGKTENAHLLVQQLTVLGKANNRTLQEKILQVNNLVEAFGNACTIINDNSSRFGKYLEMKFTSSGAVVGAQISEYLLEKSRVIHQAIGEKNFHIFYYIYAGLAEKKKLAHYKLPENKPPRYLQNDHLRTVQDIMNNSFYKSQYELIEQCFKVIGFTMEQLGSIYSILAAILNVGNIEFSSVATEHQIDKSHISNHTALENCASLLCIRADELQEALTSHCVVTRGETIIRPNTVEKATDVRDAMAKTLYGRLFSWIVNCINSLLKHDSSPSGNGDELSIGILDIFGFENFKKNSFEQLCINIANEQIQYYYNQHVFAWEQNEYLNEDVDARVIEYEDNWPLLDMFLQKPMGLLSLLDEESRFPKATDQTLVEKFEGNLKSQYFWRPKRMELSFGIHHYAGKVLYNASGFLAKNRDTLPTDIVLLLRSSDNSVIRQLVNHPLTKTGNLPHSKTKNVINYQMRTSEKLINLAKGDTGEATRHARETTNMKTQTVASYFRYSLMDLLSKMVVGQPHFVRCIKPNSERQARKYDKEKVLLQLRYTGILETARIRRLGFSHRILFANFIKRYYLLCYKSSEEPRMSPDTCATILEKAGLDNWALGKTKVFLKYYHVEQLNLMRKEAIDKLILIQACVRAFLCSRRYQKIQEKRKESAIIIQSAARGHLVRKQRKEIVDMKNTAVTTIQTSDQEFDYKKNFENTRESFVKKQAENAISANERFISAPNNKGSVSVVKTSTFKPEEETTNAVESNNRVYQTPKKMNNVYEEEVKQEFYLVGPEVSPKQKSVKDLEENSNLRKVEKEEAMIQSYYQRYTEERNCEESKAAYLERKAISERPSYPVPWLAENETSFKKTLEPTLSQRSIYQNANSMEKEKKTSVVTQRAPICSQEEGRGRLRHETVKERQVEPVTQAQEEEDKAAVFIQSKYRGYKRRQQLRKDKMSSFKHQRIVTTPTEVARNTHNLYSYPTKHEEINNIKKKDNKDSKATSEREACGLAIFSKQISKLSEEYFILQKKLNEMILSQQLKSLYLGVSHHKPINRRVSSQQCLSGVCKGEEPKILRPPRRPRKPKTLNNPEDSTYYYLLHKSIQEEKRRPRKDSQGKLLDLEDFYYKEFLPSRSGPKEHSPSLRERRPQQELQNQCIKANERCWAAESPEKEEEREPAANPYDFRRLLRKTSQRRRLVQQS
# Chain of Serine/threonine-protein kinase STK11 (Homo sapiens) (Q15831 whole entry, the tested form may be a part, canonical isoform): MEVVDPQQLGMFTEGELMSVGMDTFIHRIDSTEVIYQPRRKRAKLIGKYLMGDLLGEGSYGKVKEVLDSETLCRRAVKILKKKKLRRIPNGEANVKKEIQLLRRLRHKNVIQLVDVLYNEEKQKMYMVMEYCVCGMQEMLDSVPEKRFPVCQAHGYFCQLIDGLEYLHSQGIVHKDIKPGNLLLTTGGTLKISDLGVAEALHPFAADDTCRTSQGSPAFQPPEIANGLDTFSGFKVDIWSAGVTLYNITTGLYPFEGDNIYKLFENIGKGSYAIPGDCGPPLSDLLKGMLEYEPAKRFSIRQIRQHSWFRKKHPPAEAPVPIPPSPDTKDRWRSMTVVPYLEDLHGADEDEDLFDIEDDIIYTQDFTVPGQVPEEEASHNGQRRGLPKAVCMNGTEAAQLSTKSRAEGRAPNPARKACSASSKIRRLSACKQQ
# Chain of ALK tyrosine kinase receptor (Homo sapiens), Q9UM73 [L1196M] (Q9UM73 whole entry L1196M, looked up, the tested form may be a part): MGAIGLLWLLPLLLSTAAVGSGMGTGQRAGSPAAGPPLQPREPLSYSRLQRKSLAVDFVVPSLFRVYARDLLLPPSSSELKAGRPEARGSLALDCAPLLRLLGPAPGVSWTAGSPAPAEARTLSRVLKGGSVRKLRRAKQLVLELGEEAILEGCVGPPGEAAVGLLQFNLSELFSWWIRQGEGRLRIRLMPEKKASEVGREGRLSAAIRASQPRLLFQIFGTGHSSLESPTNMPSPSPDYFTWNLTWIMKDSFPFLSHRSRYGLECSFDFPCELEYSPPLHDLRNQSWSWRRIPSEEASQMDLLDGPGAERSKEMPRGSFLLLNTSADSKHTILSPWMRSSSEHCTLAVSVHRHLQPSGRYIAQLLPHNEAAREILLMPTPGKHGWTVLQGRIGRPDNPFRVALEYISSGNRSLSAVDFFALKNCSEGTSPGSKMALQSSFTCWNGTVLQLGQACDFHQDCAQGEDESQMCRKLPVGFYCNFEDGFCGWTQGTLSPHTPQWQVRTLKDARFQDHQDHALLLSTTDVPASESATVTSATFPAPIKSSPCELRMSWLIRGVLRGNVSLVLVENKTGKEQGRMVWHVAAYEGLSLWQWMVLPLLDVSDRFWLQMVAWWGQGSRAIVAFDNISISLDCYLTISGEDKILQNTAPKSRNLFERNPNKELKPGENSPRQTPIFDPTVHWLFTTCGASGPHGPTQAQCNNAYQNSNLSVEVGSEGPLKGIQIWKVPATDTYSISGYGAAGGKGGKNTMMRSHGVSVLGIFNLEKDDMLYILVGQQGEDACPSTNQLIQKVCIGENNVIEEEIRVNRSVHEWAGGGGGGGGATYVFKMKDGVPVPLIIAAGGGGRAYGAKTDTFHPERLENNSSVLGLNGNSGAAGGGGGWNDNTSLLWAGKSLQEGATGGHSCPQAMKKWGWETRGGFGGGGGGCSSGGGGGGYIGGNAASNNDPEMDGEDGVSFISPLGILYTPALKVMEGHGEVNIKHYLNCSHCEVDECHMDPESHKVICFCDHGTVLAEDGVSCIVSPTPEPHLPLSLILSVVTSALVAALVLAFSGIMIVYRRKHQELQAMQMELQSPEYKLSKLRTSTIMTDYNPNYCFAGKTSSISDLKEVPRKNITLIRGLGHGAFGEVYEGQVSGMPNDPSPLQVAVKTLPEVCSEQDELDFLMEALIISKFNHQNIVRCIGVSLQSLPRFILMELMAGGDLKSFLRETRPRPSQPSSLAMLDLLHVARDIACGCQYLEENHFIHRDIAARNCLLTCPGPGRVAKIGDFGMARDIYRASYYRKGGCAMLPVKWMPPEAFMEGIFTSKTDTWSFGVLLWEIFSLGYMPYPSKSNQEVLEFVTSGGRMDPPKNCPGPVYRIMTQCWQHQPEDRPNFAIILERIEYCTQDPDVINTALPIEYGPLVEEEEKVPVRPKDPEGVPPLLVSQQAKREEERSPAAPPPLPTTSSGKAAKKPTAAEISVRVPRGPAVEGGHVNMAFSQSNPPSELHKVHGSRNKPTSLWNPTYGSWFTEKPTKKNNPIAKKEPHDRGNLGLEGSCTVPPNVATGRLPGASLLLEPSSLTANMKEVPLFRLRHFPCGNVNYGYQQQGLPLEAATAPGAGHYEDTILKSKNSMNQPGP
# Chain of Receptor-type tyrosine-protein kinase FLT3 (Homo sapiens) (P36888 whole entry, the tested form may be a part): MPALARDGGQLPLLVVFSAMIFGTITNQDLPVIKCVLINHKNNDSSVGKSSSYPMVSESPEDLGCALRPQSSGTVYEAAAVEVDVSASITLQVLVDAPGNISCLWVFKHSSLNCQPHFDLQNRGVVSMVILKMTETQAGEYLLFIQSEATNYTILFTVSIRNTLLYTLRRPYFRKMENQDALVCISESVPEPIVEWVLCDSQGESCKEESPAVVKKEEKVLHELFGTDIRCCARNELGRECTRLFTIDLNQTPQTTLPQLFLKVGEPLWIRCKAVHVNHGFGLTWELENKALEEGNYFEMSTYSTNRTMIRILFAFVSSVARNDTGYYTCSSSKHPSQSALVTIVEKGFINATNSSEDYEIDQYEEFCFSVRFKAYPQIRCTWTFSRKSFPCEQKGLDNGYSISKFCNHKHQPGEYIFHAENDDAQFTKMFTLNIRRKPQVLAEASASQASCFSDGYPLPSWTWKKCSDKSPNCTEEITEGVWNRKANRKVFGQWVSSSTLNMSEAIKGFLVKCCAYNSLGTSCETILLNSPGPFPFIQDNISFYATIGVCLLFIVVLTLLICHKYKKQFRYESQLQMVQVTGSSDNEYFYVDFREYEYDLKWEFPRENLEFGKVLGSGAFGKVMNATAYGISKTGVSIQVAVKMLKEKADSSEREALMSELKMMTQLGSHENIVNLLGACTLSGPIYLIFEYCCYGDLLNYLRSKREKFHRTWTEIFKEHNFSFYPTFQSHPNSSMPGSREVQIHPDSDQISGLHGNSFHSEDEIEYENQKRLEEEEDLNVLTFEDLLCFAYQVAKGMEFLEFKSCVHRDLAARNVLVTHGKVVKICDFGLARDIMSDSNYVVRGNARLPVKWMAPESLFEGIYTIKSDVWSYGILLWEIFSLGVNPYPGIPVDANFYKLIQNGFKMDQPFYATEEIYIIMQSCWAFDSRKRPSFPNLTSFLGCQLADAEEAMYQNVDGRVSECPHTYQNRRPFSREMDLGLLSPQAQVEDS
# Chain of Casein kinase I isoform gamma-3 (Homo sapiens) (Q9Y6M4 whole entry, looked up, the tested form may be a part, canonical isoform): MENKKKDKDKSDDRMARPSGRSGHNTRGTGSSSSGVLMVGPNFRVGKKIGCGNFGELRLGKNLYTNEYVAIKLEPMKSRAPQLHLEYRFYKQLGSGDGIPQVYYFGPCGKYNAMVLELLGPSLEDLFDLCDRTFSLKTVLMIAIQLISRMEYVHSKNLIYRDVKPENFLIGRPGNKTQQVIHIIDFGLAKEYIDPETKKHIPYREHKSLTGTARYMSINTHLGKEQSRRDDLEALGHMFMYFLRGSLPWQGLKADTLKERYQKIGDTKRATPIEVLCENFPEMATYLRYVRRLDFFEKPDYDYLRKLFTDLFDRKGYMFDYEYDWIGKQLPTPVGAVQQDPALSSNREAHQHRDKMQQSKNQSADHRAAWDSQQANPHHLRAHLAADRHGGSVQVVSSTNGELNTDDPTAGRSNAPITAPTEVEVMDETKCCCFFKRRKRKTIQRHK
SMILES,Activity [1],Activity [2],Activity [3],Activity [4],Activity [5],Activity [6],Activity [7],Activity [8],Activity [9],Activity [10],Activity [11],Activity [12],Activity [13],Activity [14],Activity [15],Activity [16],Activity [17],Activity [18],Activity [19],Activity [20],other results
C=CC(=O)Nc1ccc(C(=O)Nc2ccc(Nc3ncc4c(n3)N(C)c3ccc(C)cc3C(=O)N4C)cc2)cc1,77%,94%,100%,84%,93%,93%,76%,100%,87%,96%,84%,100%,100%,100%,100%,77%,94%,96%,88%,77%,Activity [21]: 86%; Activity [22]: 84%; Activity [23]: 83%; Activity [24]: 100%; Activity [25]: 97%
CCC(=O)Nc1ccc(C(=O)Nc2ccc(Nc3ncc4c(n3)N(C)c3ccc(C)cc3C(=O)N4C)cc2)cc1,60%,96%,97%,85%,87%,94%,87%,98%,91%,99%,62%,100%,98%,93%,100%,77%,96%,99%,84%,76%,Activity [21]: 58%; Activity [22]: 85%; Activity [23]: 69%; Activity [24]: 91%; Activity [25]: 95%
